The values that follow come from ChEMBL document CHEMBL4402580, “Structure-Activity Relationship Studies of Tetrahydroquinolone Free Fatty Acid Receptor 3 Modulators” (J Med Chem, 2020).

The source made the active and inactive calls. The calls are words filed in the database; no cut-off is given here.

Series [1] addresses T1, Free fatty acid receptor 3 (Homo sapiens) (UniProt O14843).
T1 sequence (whole entry): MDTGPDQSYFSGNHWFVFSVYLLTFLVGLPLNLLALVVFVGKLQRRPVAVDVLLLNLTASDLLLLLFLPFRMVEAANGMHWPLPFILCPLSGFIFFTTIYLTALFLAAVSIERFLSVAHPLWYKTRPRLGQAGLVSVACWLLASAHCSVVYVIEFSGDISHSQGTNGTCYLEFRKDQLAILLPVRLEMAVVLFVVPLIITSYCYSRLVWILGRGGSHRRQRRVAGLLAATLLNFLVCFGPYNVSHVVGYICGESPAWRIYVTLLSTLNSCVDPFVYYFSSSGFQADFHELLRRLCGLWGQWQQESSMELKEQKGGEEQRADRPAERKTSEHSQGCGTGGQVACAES

Series [2] addresses T1, Free fatty acid receptor 3 (Homo sapiens). Kind of series: Negative allosteric modulation at human FFA3 receptor stably expressed in Flp-In T-Rex HEK293 cells cotransfected with eYFP assessed as effect on forskolin-induced cAMP production at 30 uM measured after 1 hr in presence of 3 uM propionate by fluorescence plate reader assay. (cAMP levels reflect the balance of adenylyl cyclase and phosphodiesterase activity.)

In series [3] the target is T2, Free fatty acid receptor 3 (Mus musculus) (UniProt Q3UFD7).
T2 sequence (whole entry): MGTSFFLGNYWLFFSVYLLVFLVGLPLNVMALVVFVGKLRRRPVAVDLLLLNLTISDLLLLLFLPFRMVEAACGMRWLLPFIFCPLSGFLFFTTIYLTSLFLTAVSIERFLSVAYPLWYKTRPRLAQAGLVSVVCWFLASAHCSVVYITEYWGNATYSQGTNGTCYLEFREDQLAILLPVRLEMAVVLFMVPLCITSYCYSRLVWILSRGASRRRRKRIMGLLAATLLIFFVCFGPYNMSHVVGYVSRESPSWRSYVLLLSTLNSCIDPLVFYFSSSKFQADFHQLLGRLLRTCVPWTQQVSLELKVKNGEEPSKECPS
Kind of series: Agonist activity at FFA3 in C57/BL6 mouse DRG neurons assessed as increase in intracellular calcium level at 5 uM by Fura-8/AM staining based inverted fluorescence microscopy. The class given is functional, cell-based. In short, it runs like this:
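Mouse colonic-innervating DRGs (T9–L2), wild-type C57/BL6 and FFA3 knockout, digested with papain/L-cysteine then collagenase/dispase, triturated, cultured overnight on matrigel. Cells loaded with Fura 8-AM (3 μM, 20 min, 37 °C), perfused with HEPES buffer pH 7.4, ligand applied 3 min, then ionomycin 5 μM as positive control. Read-out: relative fluorescence by real-time imaging; N = 3 mice per genotype.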

In series [4] the target is Free fatty acid receptor 1 (Homo sapiens) (UniProt O14842). Kind of series: Agonist activity at human C-terminal eYFP tagged FFA1 receptor stably expressed in HEK293T cells cotransfected with nano-luciferase assessed as recruitment of beta-arrestin2 at 10 uM followed by TUG-770 addition prior to compound treatment by BRET assay. It is filed as cell-based.
Series [5] deals with T3, Free fatty acid receptor 2 (Homo sapiens) (UniProt O15552).
T3 sequence (whole entry): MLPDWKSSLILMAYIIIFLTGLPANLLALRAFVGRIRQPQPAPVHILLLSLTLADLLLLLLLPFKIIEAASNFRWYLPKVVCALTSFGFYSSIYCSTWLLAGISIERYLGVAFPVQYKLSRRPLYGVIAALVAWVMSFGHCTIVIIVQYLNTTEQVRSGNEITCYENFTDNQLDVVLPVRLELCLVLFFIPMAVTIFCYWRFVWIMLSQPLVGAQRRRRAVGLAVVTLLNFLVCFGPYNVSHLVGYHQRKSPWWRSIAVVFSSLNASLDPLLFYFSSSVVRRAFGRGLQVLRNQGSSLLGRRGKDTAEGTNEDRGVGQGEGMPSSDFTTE
Kind of series: Agonist activity at human C-terminal eYFP tagged FFA2 receptor stably expressed in Flp-In T-Rex 293 cells assessed as inhibition of forskolin-induced cAMP production at 10 uM after 30 mins by HTR-FRET assay. The class given is functional, cell-based.

Series [6] addresses Voltage-dependent L-type calcium channel subunit alpha-1C (Homo sapiens, UniProt Q13936). As to the kind of experiment: Displacement of [3H]-PN200-110 from recombinant full length human L-type calcium channel expressed in HEK293 cells at 10 uM incubated for 120 mins by radiometric scintillation counting method. The class given is cell-based. The settings on record: hek293, 2 h. In general terms: Loss of bound radioactivity is the signal in a displacement assay; it reports binding, not function.

Series [7] can be described thus: Chemical stability of compound in DMSO assessed as compound degradation at 25 degree C measured after 30 days by NMR analysis. It is filed as physicochemical. As to conditions: 720 h.
Series [8] is described as follows: Chemical stability of compound in DMSO at 25 degree C measured after 7 days by NMR analysis. It is filed as physicochemical. The settings on record: read-out: Stability.
Series [9] deals with DRG neuron. As to the kind of experiment: Effect on intracellular calcium level in FFA3 knock out C57/BL6 mouse DRG neurons at 5 uM by Fura-8/AM staining based inverted fluorescence microscopy. The class given is functional, cell-based. In short, it runs like this: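 DRGs from T9–L2 spinal cord of FFA3 knock-out and wild-type C57/BL6 mice; papain/L-cysteine then collagenase/dispase digestion (20 min each, 37 °C), trituration, matrigel coverslips, overnight culture in DMEM/10% FCS. Fura 8-AM (3 μM) loading 20 min, 37 °C; perfusion with HEPES buffer pH 7.4 at room temperature; ligand applied 3 min, then ionomycin 5 μM. Relative fluorescence; N = 3 mice.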
On the technique in general: Calcium assays in cells follow changes in intracellular calcium, usually with a dye or a luminescent sensor.

The nature of series [10]: Chemical stability of compound in DMSO at 4 degree C measured after 7 days by NMR analysis. The class given is physicochemical. The settings on record: read-out: Stability.
The target of series [11] is G-protein coupled receptor 84 (Homo sapiens) (UniProt Q9NQS5). As to the kind of experiment: Agonist activity at human C-terminal Gia tagged GPR84 receptor stably expressed in Flp-In T-Rex 293 cells assessed as inhibition of forskolin-induced cAMP production at 10 uM after 45 mins by HTR-FRET assay. The class given is functional, cell-based.
The nature of series [12]: Chemical stability of compound in DMSO at 4 degree C measured after 30 days by NMR analysis. It is filed as physicochemical. As to conditions: read-out: Stability.
Series [13] deals with T4, Free fatty acid receptor 4 (Homo sapiens) (UniProt Q5NUL3).
T4 sequence (whole entry): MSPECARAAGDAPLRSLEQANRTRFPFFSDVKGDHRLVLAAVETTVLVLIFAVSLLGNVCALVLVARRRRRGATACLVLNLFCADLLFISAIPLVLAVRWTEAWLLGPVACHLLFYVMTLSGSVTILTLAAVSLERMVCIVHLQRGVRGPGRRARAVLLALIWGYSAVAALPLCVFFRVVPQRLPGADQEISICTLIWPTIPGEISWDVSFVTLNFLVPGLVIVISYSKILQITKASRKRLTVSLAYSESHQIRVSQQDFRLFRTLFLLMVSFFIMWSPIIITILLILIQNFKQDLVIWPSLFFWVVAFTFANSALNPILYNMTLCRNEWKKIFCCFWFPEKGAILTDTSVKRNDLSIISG
Kind of series: Agonist activity at human C-terminal eYFP tagged FFA4 receptor stably expressed in HEK293T cells cotransfected with nano-luciferase assessed as recruitment of beta-arrestin2 at 10 uM followed by TUG-891 addition prior to compound treatment by BRET assay. It is filed as cell-based.

The target in series [14] is T5, Free fatty acid receptor 3 (Homo sapiens, UniProt O14843).
T5 sequence (O14843 whole entry): T1 sequence (whole entry)
Kind of series: (§1) Positive allosteric modulation at human FFA3 receptor stably expressed in Flp-In T-Rex HEK293 cells cotransfected with eYFP assessed as inhibition of forskolin-induced cAMP production measured after 1 hr in presence of 1 uM propionate by fluorescence plate reader assay. It is filed as functional, cell-based.

For series [15], the target named is T1, Free fatty acid receptor 3 (Homo sapiens). The series is described as §1. It is filed as functional, cell-based.
For series [16] the target is unchanged. The source holds these as a separate data set.
For series [17], the target named is T5, Free fatty acid receptor 3.
In series [18] the target is T5, Free fatty acid receptor 3. As to the kind of experiment: Agonist activity at human FFA3 receptor stably expressed in Flp-In T-Rex HEK293 cell membrane assessed as stimulation of [35S]-GTPgammaS binding measured after 1 hr in presence of GDP by liquid scintillation spectrometry.

Sequence of Voltage-dependent L-type calcium channel subunit alpha-1C (Q13936 whole entry): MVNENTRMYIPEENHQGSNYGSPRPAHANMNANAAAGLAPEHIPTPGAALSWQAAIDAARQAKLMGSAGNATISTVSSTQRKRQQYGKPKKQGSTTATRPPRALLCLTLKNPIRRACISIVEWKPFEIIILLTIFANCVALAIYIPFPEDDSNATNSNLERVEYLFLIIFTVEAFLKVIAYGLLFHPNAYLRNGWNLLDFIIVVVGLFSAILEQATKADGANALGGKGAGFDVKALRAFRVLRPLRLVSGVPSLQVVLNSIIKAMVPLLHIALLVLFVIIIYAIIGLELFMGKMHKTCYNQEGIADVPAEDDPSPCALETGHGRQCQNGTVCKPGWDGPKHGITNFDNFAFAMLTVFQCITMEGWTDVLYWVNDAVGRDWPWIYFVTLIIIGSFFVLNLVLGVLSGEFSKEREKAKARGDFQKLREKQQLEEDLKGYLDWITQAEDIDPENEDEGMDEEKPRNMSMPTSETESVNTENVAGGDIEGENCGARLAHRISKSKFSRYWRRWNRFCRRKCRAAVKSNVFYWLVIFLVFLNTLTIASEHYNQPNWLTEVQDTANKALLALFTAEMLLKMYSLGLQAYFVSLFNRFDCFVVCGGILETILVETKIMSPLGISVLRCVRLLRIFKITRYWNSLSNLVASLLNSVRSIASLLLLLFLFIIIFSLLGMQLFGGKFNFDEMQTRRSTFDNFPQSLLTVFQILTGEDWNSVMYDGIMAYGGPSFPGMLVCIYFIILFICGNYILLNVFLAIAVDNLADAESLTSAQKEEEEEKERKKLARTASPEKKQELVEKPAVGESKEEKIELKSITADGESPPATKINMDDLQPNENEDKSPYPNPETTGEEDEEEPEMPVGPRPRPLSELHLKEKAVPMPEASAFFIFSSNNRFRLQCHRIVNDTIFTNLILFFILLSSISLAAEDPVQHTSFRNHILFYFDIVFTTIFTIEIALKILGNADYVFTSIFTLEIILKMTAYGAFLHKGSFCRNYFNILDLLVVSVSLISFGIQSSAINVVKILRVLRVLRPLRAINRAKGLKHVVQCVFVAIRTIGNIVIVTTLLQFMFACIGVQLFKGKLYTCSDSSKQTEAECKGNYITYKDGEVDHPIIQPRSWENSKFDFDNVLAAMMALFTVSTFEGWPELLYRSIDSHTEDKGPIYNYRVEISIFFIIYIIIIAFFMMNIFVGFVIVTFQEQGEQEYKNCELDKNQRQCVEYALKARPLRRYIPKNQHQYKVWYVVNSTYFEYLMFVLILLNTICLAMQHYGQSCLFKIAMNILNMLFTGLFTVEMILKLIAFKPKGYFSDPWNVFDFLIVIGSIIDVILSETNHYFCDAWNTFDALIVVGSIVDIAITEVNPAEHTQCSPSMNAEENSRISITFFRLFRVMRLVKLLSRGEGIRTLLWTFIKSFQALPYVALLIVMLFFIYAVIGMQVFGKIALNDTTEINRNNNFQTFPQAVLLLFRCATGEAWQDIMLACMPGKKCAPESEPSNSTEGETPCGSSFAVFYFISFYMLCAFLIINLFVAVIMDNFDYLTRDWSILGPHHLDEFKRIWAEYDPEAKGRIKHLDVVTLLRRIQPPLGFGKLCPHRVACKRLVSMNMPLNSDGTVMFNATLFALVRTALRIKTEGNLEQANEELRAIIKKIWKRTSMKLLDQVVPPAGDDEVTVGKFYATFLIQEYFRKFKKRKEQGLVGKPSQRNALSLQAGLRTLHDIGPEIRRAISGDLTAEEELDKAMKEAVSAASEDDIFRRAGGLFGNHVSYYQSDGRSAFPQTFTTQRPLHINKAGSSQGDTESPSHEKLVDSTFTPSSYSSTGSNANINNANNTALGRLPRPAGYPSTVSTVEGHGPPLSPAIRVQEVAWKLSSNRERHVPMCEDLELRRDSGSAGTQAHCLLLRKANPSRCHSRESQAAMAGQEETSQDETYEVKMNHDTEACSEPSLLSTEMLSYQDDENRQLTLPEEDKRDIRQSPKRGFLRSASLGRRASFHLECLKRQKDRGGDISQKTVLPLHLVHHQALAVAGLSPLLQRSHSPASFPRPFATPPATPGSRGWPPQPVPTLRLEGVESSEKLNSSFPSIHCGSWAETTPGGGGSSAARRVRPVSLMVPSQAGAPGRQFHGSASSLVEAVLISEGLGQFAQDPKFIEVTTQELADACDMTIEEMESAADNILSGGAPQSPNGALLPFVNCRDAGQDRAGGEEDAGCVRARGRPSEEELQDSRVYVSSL
Sequence of Free fatty acid receptor 1 (Homo sapiens) (O14842 whole entry): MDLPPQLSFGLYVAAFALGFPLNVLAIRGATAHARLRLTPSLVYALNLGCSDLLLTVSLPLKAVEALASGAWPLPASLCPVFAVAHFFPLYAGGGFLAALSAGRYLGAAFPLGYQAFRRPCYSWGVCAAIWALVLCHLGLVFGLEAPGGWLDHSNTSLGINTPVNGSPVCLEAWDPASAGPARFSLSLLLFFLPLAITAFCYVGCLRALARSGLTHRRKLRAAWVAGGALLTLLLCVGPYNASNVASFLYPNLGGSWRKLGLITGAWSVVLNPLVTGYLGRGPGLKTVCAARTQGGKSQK
Sequence of G-protein coupled receptor 84 (Homo sapiens) (Q9NQS5 whole entry): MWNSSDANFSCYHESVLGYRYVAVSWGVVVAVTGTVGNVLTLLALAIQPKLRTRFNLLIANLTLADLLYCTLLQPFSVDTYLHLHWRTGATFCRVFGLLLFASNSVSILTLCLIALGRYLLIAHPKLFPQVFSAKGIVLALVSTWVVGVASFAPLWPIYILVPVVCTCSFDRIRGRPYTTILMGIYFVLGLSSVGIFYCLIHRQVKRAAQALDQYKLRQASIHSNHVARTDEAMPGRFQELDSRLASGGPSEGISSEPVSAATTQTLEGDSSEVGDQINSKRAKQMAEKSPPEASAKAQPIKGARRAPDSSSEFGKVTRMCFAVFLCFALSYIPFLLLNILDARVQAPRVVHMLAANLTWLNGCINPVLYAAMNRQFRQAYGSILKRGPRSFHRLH

In the case of `CC1=C(C(=O)Nc2cc(Cl)ccc2Cl)C(CC2CCN(C(=O)OC(C)(C)C)CC2)C2=C(CCCC2=O)N1` (centres undefined), in [1], the pEC50 entry was “inactive”. In addition, in [2], the result was Active.

As for `CC1=C(C(=O)Nc2cc(Cl)ccc2Cl)C(CN)C2=C(CCCC2=O)N1` (centres undefined), the pEC50 result in series [1] was “inactive”.

Regarding `CC1=C(C(=O)Nc2cc(Cl)ccc2Cl)C(CC2CCNCC2)C2=C(CCCC2=O)N1` (centres undefined), the pEC50 entry in series [1] is “inactive”.

In the case of `CCCC1C(C(=O)Nc2cc(Cl)ccc2Cl)=C(C)NC2=C1C(=O)CCC2` (centres undefined), the outcome in series [3] was Active. The result in series [4], in [5], in series [9], in series [11] and in series [13] was inactive. Besides, the “inhibition (INH)” value in series [6] is reported as “Not Active”. Moreover, the Stability entry in [7] is “Unstable”. Also, the remaining at 168 h in series [8] and in [10] was 100% in each case. In series [12], the remaining at 720 h was 100%.

As to `CC1=C(C(=O)Nc2cc(Cl)ccc2Cl)C(C2CCCC2)C2=C(CCCC2=O)N1` (centres undefined), the outcome in series [4], in [5], in series [11] and in [13] was inactive. The “inhibition (INH)” value in [6] is “Not Active”.

Turning to `COC(=O)C1=C(C)NC2=C(C(=O)CCC2)C1CC(C)C` (centres undefined), the pEC50 result in series [1] is “inactive”.

For `COC(=O)C1=C(C)NC(C)=C(C(=O)Nc2ccccc2C)C1CC(C)C` (centres undefined), in series [1], the pEC50 result was “inactive”.

Take `CC1=C(C(=O)Nc2cc(Cl)ccc2Cl)C(c2ccco2)C2=C(CCCC2=O)N1` (centres undefined): the result in [4], in [5], in series [11] and in series [13] was inactive. Moreover, the “inhibition (INH)” value in series [6] is listed as “Not Active”.

As to `CCN(CC)CCOCC1C(C(=O)Nc2cc(Cl)ccc2Cl)=C(C)NC2=C1C(=O)CCC2` (centres undefined), the pEC50 entry in [1] was “inactive”.

Usually EC50 stands for the concentration giving half of the maximal effect. As for `CC1=C(C(=O)Nc2ccccc2C)C(c2ccco2)C2=C(CCCC2=O)N1` (centres undefined), the outcome in series [4], in [5], in series [11] and in series [13] was inactive. Also, the EC50 in series [14] was 0.537 µM. Besides, the “inhibition (INH)” value in series [6] is listed as “Not Active”.

With `Cc1ccccc1NC(=O)c1c(C)nc2c(c1-c1ccco1)C(=O)CCC2`, the pEC50 result in series [1] and in [15] was “inactive” in each case.

For `CC1=C(C(=O)Nc2ccccc2C)C(CC(C)C)C(C(=O)c2ccccc2)=C(C)N1` (centres undefined), the pEC50 entry in series [1] and in [15] was “inactive” each time.

For the compound `CC1=C(C(=O)Nc2ccccc2C)C(c2ccccc2Br)C2=C(CCCC2=O)N1` (centres undefined), the pEC50 result in series [16] is “inactive”.

For the compound `CC1=C(C(=O)Nc2cc(Cl)ccc2Cl)C(CNC(=O)OC(C)(C)C)C2=C(CCCC2=O)N1` (centres undefined), in series [1], the pEC50 entry was “inactive”.

`CC1=C(C(=O)c2ccccc2)C(CC(C)C)C2=C(CCCC2=O)N1` (centres undefined): the pEC50 entry in [1] is “inactive”.

`CCC(=O)O` [PROPIONIC ACID]: the figures for the EC50 in [17] and in [18] were 11.7 µM and 10.7 µM, respectively.

As to `Cc1ccccc1NC(=O)C1=C(c2ccccc2)NC2=C(C(=O)CCC2)C1c1ccco1` (centres undefined), the pEC50 result in series [1] was “inactive”.
